Assay results published in publication PMC5634372 (International Journal of Nanomedicine, 2017).

Tests used:
[1] = system: TNBC cell lines; conditions: cited from earlier work
[2] = system: xenograft model of colon cancer; conditions: cited from earlier work
[3] = system: MDA-MB-231 xenografts; experiment: Xenograft model of TNBC, tumor growth; type: in vivo, SCID mice; conditions: 10 mg/kg iv twice a week for 2 weeks, vs vehicle control
Outline: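 Female SCID mice (7–8 weeks) given s.c. rear-flank 1×10^6 MDA-MB-231 cells in 0.1 mL 50% Matrigel. At 100 mm3, randomized (eight per group). Dosed via tail vein twice weekly for 2 weeks with free or SMA-micelle test compound, or vehicle (100 μL; SMA in NaOH, pH 7.4). Tumor volume (L×W×H) by electronic calipers, two independent measurements bi-weekly. Euthanized day 24.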

Q: With `COc1cc(C=C2CN(C)CC(=Cc3cc(OC)c(OC)c(OC)c3)C2=O)cc(OC)c1OC` [RL71, 3,5-bis(3,4,5-trimethoxybenzylidene)-1-methylpiperidine-4-one] as the molecule, how does the “apoptosis and cell cycle effect” value ([1]; 1 µM, several TNBC cell lines) read?
A: The value was “induced apoptosis and elicited G2/M phase cell cycle arrest”.

Q: And the “cytotoxic potency relative to curcumin” value ([1]; greater than curcumin)?
A: Its value is 20 fold.

Q: And the body weight ([2]; 4 mg/kg, after 15 days)?
A: Its body weight is “nonsignificant loss of body weight”.

Q: And the tumor growth ([2]; 4 mg/kg/day intraperitoneally for 14 days)?
A: Its tumor growth is “significantly suppressed tumor growth”.

Q: And the “liver or spleen weight” value ([2]; intraperitoneal administration for 2 weeks)?
A: The value was “did not alter liver or spleen weight”.

Q: What about the “growth rate of colon tumors following treatment” value ([2]; over 15 days, 4 mg/kg/day ip) of the same molecule?
A: The value was 400%.

Q: And the tumor growth [3]?
A: The tumor growth was “unable to suppress tumor growth”.
